Experimental data taken from article PMC4007056 (Molecular cancer therapeutics, 2014).

How the values were obtained:
[1] = tested on: i.c. HIFko tumor derived cell suspension; assay: ex vivo binding of individual phage to tumor-derived cell suspension; type: cell-based, mouse; settings: cell suspension from tumor containing brain relative to normal brain
[2] = tested on: intracranial HIFko tumors; assay: in vivo homing of intravenously injected phage; parameters: species or system mouse; settings: intravenous injection; compared to control phage; mean of three experiments
Procedure, shortened: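 T7Select415-1 phage displaying the peptide were injected into the tail vein of mice bearing intracranial HIFko tumors and circulated 15 min. Tissues were excised and phage recovered and amplified in E. coli BLT5615. Non-recombinant control phage was injected into a separate mouse, and homing was expressed relative to it. Mean of three experiments, ±SEM.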

[3] = tested on: subcutaneous tumors established from the HIFko cells; assay: in vivo homing of fluorescein-conjugated peptide, subcutaneous HIFko tumors; parameters: species or system mouse; settings: fluorescein-conjugated peptide i.v., 60 min
Procedure, shortened: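 Athymic female Balb/c nu-nu mice (4–6 wk) were grafted subcutaneously on the abdominal side with 5×10^6 HIFko cells. Fluorescein-labelled peptide was given intravenously and circulated one hour. Frozen tissue sections (5–10 µm) were stained with rabbit anti-FITC antibody, Alexa-conjugated secondary antibody and DAPI, then viewed by fluorescence microscopy.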

[4] = tested on: tumors derived from VEGF-expressing HIFko cells; assay: in vivo homing of fluorescein-conjugated peptide, VEGF-expressing HIFko tumors; parameters: species or system mouse; settings: fluorescein-conjugated peptide i.v., 60 min; i.c. tumors
Procedure, shortened: (§1)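 Athymic female Balb/c nu-nu mice (4–6 wk) with intracranial tumors, used 10–21 days after inoculation. Fluorescein-labelled peptide (100 µM, 100 µl/animal) was injected into the tail vein and circulated 60 min. Mice were perfused through the […] and tumors excised. Frozen sections (5–10 µm) were stained with rabbit anti-FITC, anti-PECAM-1 for vessels and DAPI, then examined by fluorescence microscopy.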

[5] = tested on: orthotopic MDA-MB-231 human breast cancer xenografts; assay: in vivo homing of fluorescein-conjugated peptide, MDA-MB-231 xenografts; parameters: species or system mouse; settings: fluorescein-conjugated peptide i.v., 60 min
Procedure, shortened: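 Athymic female Balb/c nu-nu mice (4–6 wk) bearing xenografts received fluorescein-labelled peptide intravenously, circulated one hour. Frozen sections (5–10 µm) were stained with rabbit anti-FITC and anti-PECAM-1 antibodies, Alexa-conjugated secondaries and DAPI, then examined under a fluorescence microscope.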

[6] = tested on: intracranial U87MG human glioma; assay: in vivo homing of fluorescein-conjugated peptide, i.c. U87MG glioma; parameters: species or system mouse; settings: fluorescein-conjugated peptide i.v., 60 min
Procedure, shortened: as §1

[7] = tested on: i.c. tumors derived from MDGI expressing U87MG cells; type: in vivo, mouse; settings: MDGI expressing versus control U87MG tumors; fluorescein-conjugated peptide i.v.
[8] = tested on: rat BT4C glioma xenografts; assay: in vivo homing of fluorescein-conjugated peptide, BT4C glioma; parameters: species or system mouse; settings: fluorescein-conjugated peptide i.v., 60 min
Procedure, shortened: as §1

[9] = tested on: intracranial HIFko tumors; assay: treatment of intracranial HIFko tumor-bearing mice with targeted Cbl; type: in vivo, mouse
Procedure, shortened: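 Athymic female Balb/c nu-nu mice (4–6 wks) bearing intracranial HIFko tumours were randomised to groups of 4 from day 5 post-implantation. They received i.v. PBS, peptide–drug conjugate (5 mg/kg), or free drug at the same molar amount, every second day. Body weight was monitored, and mice were sacrificed once weight loss exceeded 10%.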

CGLSGLGVA [phage 36] was tested, and the “brain tumor to normal brain ratio of ex vivo phage binding” value [1] was “over 80” and the “accumulation in other organs (liver, kidney, lung, normal brain)” value [2] was “negligible accumulation”.

With CSESGLGVA [phage 34] the “brain tumor to normal brain ratio of ex vivo phage binding” value [1] was “about 13”.

H-ACGLSGLGVA-NH2 [CooP] was tested, and the “homing to subcutaneous HIFko tumors” value [3] was “did not home”, the “homing to tumors derived from VEGF-expressing HIFko cells” value [4] was “did not home” and the “homing to MDA-MB-231 human breast cancer xenografts” value [5] was “No CooP peptide was detected”. The “homing to intracranial U87MG human glioma” value [6] was “homed”, the “effect of MDGI-expression on peptide homing to i.c. U87MG tumors” value [7] was “substantially increased” and the “homing to rat BT4C glioma xenografts” value [8] was “homed”.

For “NH2-CGLSGLGVAGGMVRRFLVTLRIRRACGPPRVRVK(^εCbl)-CONH2 [CooP-CPP-Cbl]”, the “signs of tumor burden” value ([9]; 5 mg/kg i.v. every second day from d5) was “did not show any signs of tumor burden”, the body weight course ([9]; 5 mg/kg i.v. every second day from d5, 4 mice/group) was “gained weight” and the “life span of the animals” value ([9]; 5 mg/kg i.v. every second day from d5, versus saline and free Cbl) was “prolonged the life span”. For the same substance, the “size of the primary tumor versus control groups” value ([9]; 5 mg/kg i.v. every second day, four sections/animal) was “no difference”.
